# Data as given in ChEMBL document CHEMBL5724801, “EUbOPEN Chemogenomics Library - Multiplex” (2024).
# Several values for one entry are separate records, joined by “and”; a condition that tells them apart may be missing. Equal values may be shown once.
# System: U2OS
# Assay: Multiplex assay against U2OS
# Type: toxicity, cell-based
# Conditions: human
# In short: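 On a CQ1 microscope at 37°C and 5% CO2, live cells were imaged after compound addition. They had been stained at seeding with Hoechst33342, BioTracker Green Microtubule Cytoskeleton Dye, MitoTracker Red and Annexin V Alexa Fluor 680. CellPathfinder machine-learning gating assigned cells to Hoechst high-intensity objects or normal cells, normal cells to healthy, pyknosed or fragmented nuclei, and pyknosed cells to mitotic or apoptotic. Tubulin, mitochondrial-mass and membrane-permeability phenotypes are per cents of healthy-nucleus cells.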
# [1] = 12 h, 1 µM, compound concentration 1 uM
# [2] = 12 h, 10 µM, compound concentration 10 uM
# [3] = 24 h, 1 µM, compound concentration 1 uM
# [4] = 24 h, 10 µM, compound concentration 10 uM
# [5] = 48 h, 1 µM, compound concentration 1 uM
# [6] = 48 h, 10 µM, compound concentration 10 uM
smiles,measurement,setting,value
Cc1ccc(F)cc1C(=O)Nc1ccc(C(=O)N2Cc3cccn3Cc3ccccc32)c(Cl)c1 [LIXIVAPTAN],Population Apoptotic (%),[1],69% and 84%
same,Population Healthy Nuclei (%),[1],55% and 82%
same,Population Hoechst High Intensity Objects (%),[1],3%
same,Population Membrane Permeable-Phenotype (%),[1],9% and 14%
same,Population Mitochondria Different-Phenotype (%),[1],9% and 10%
same,Population Mitotic Cells (%),[1],30% and 15%
same,Population Normal (%),[1],96%
same,Population Pyknosed Nuclei (%),[1],11% and 8%
same,Population Tubulin-Different-Phenotype (%),[1],7% and 11%
same,Total Cell Count,[1],230 and 150
same,Population Apoptotic (%),[2],59% and 47%
same,Population Fragmented Nuclei (%),[2],34% and 13%
same,Population Healthy Nuclei (%),[2],49% and 69%
same,Population Hoechst High Intensity Objects (%),[2],5%
same,Population Membrane Permeable-Phenotype (%),[2],79% and 63%
same,Population Mitochondria Different-Phenotype (%),[2],42% and 55%
same,Population Mitotic Cells (%),[2],40% and 52%
same,Population Normal (%),[2],94%
same,Population Pyknosed Nuclei (%),[2],16%
same,Population Tubulin-Different-Phenotype (%),[2],85% and 77%
same,Total Cell Count,[2],203 and 119
same,Population Apoptotic (%),[3],86% and 57%
same,Population Fragmented Nuclei (%),[3],26% and 14%
same,Population Healthy Nuclei (%),[3],64% and 81%
same,Population Hoechst High Intensity Objects (%),[3],1% and 4%
same,Population Membrane Permeable-Phenotype (%),[3],9% and 11%
same,Population Mitochondria Different-Phenotype (%),[3],9% and 13%
same,Population Normal (%),[3],98% and 95%
same,Population Pyknosed Nuclei (%),[3],8% and 4%
same,Population Tubulin-Different-Phenotype (%),[3],4% and 7%
same,Total Cell Count,[3],257 and 171
same,Population Apoptotic (%),[4],59% and 66%
same,Population Fragmented Nuclei (%),[4],30% and 14%
same,Population Healthy Nuclei (%),[4],50% and 67%
same,Population Hoechst High Intensity Objects (%),[4],4%
same,Population Membrane Permeable-Phenotype (%),[4],65% and 54%
same,Population Mitochondria Different-Phenotype (%),[4],63% and 67%
same,Population Mitotic Cells (%),[4],40% and 33%
same,Population Normal (%),[4],95%
same,Population Pyknosed Nuclei (%),[4],18%
same,Population Tubulin-Different-Phenotype (%),[4],75% and 66%
same,Total Cell Count,[4],207 and 119
same,Population Apoptotic (%),[5],87% and 95%
same,Population Fragmented Nuclei (%),[5],24% and 10%
same,Population Healthy Nuclei (%),[5],64% and 79%
same,Population Hoechst High Intensity Objects (%),[5],1% and 3%
same,Population Membrane Permeable-Phenotype (%),[5],9% and 13%
same,Population Mitochondria Different-Phenotype (%),[5],6% and 11%
same,Population Mitotic Cells (%),[5],12% and 5%
same,Population Normal (%),[5],98% and 96%
same,Population Pyknosed Nuclei (%),[5],11% and 10%
same,Population Tubulin-Different-Phenotype (%),[5],5%
same,Total Cell Count,[5],378 and 206
same,Population Apoptotic (%),[6],75% and 92%
same,Population Fragmented Nuclei (%),[6],32% and 18%
same,Population Healthy Nuclei (%),[6],37% and 58%
same,Population Hoechst High Intensity Objects (%),[6],5% and 12%
same,Population Membrane Permeable-Phenotype (%),[6],49% and 60%
same,Population Mitochondria Different-Phenotype (%),[6],40% and 52%
same,Population Normal (%),[6],94% and 87%
same,Population Pyknosed Nuclei (%),[6],29% and 23%
same,Population Tubulin-Different-Phenotype (%),[6],44% and 57%
same,Total Cell Count,[6],232 and 137
CC(C)CC(=O)Nc1cncc(-c2ccc3[nH]nc(-c4nc5c(-c6cccc(F)c6)cncc5[nH]4)c3c2)c1 [LORECIVIVINT],Population Apoptotic (%),[1],45.16% and 22.22%
same,Population Fragmented Nuclei (%),[1],2.6% and 2.94%
same,Population Healthy Nuclei (%),[1],88.44% and 83.82%
same,Population Hoechst High Intensity Objects (%),[1],0%
same,Population Membrane Permeable-Phenotype (%),[1],5.23% and 5.26%
same,Population Mitotic Cells (%),[1],54.84% and 77.78%
same,Population Normal (%),[1],100%
same,Population Pyknosed Nuclei (%),[1],8.96% and 13.24%
same,Population Tubulin-Different-Phenotype (%),[1],7.84% and 9.65%
same,Total Cell Count,[1],346 and 136
same,Population Apoptotic (%),[2],60.48% and 43.06%
same,Population Fragmented Nuclei (%),[2],3.46% and 6.63%
same,Population Healthy Nuclei (%),[2],55.31% and 53.59%
same,Population Hoechst High Intensity Objects (%),[2],0%
same,Population Membrane Permeable-Phenotype (%),[2],4.46% and 6.19%
same,Population Mitochondria Different-Phenotype (%),[2],0% and 2.06%
same,Population Mitotic Cells (%),[2],39.52% and 56.94%
same,Population Normal (%),[2],100%
same,Population Pyknosed Nuclei (%),[2],41.23% and 39.78%
same,Population Tubulin-Different-Phenotype (%),[2],8.04% and 1.03%
same,Total Cell Count,[2],405 and 181
same,Population Apoptotic (%),[3],65.71% and 37.04%
same,Population Fragmented Nuclei (%),[3],3.06% and 4.14%
same,Population Healthy Nuclei (%),[3],87.22% and 77.24%
same,Population Hoechst High Intensity Objects (%),[3],0.28% and 0%
same,Population Membrane Permeable-Phenotype (%),[3],2.87% and 3.57%
same,Population Mitotic Cells (%),[3],34.29% and 62.96%
same,Population Normal (%),[3],99.72% and 100%
same,Population Pyknosed Nuclei (%),[3],9.72% and 18.62%
same,Population Tubulin-Different-Phenotype (%),[3],5.73% and 4.46%
same,Total Cell Count,[3],361 and 145
same,Population Apoptotic (%),[4],54.77% and 33.33%
same,Population Fragmented Nuclei (%),[4],3.76% and 6.3%
same,Population Healthy Nuclei (%),[4],39.53% and 38.24%
same,Population Hoechst High Intensity Objects (%),[4],0%
same,Population Membrane Permeable-Phenotype (%),[4],4.17% and 5.49%
same,Population Mitochondria Different-Phenotype (%),[4],0.6% and 2.2%
same,Population Mitotic Cells (%),[4],45.23% and 66.67%
same,Population Normal (%),[4],100%
same,Population Pyknosed Nuclei (%),[4],56.71% and 55.46%
same,Population Tubulin-Different-Phenotype (%),[4],10.12% and 3.3%
same,Total Cell Count,[4],425 and 238
same,Population Apoptotic (%),[5],60.87% and 57%
same,Population Fragmented Nuclei (%),[5],5.63% and 2.11%
same,Population Healthy Nuclei (%),[5],42.54% and 27.46%
same,Population Hoechst High Intensity Objects (%),[5],0%
same,Population Membrane Permeable-Phenotype (%),[5],3.31% and 7.69%
same,Population Mitochondria Different-Phenotype (%),[5],0% and 12.82%
same,Population Mitotic Cells (%),[5],39.13% and 43%
same,Population Normal (%),[5],100%
same,Population Pyknosed Nuclei (%),[5],51.83% and 70.42%
same,Population Tubulin-Different-Phenotype (%),[5],7.95% and 10.26%
same,Total Cell Count,[5],355 and 142
same,Population Apoptotic (%),[6],66.91% and 37.27%
same,Population Fragmented Nuclei (%),[6],5.11% and 2.77%
same,Population Healthy Nuclei (%),[6],33.11% and 33.6%
same,Population Hoechst High Intensity Objects (%),[6],0%
same,Population Membrane Permeable-Phenotype (%),[6],5.37% and 9.41%
same,Population Mitochondria Different-Phenotype (%),[6],1.34% and 1.18%
same,Population Mitotic Cells (%),[6],33.09% and 62.73%
same,Population Normal (%),[6],100%
same,Population Pyknosed Nuclei (%),[6],61.78% and 63.64%
same,Total Cell Count,[6],450 and 253
